Experimental findings from ChEMBL document CHEMBL1136477, “beta-alanine dipeptides as MC4R agonists” (Bioorg Med Chem Lett, 2003) are described below.

The target in assay [1] is T1, Melanocortin receptor 4 (Homo sapiens, UniProt P32245). As to the kind of experiment: Binding activity was measured using membranes of Hi5 cells expressing the human MC4R receptors. It is filed as cell membranes, BTI-TN-5B1-4.
The target of assay [2] is T1, Melanocortin receptor 4. As to the kind of experiment: Stimulation of adenylate cyclase in HEK293 cells expressing the human MC4R receptor was determined by measuring cAMP accumulation using the RPA559 SPA assay. It is filed as functional, cell-based. In short, it runs like this: (§1)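 HEK293 cells stably expressing human MC4R (MEM, G418, 10% heat-inactivated FBS) seeded 5×10^4 cells/well overnight. Then 10 min at 37 °C with 0.1 mM IBMX and increasing compound (1% DMSO final). After lysis, cAMP read by SPA kit. EC50 by non-linear regression. Intrinsic activity is % of NDP-a-MSH maximum. Run twice or three times in duplicate.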

Assay [3] can be described thus: Intrinsic activity was expressed as percent of maximal activity achieved by NDP-alpha-MSH. It is filed as functional. The method, boiled down:
as §1

T1 sequence (P32245 whole entry): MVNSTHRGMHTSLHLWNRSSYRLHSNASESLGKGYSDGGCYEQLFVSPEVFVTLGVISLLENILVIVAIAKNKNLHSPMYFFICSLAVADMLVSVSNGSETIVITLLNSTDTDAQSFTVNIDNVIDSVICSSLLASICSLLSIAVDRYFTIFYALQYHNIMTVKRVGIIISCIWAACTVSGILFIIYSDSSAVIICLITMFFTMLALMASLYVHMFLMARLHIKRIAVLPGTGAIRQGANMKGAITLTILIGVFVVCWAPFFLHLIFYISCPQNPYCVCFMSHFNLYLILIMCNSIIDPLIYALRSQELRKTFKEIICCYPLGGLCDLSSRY

For `CC(=O)NCCC(=O)N[C@H](Cc1ccc(Cl)cc1)C(=O)N1CCC(Cn2cncn2)(C2CCCCC2)CC1`, the IC50 at Melanocortin receptor 4 [1] came out at 12 nM.

`CC(C)(N)CC(=O)N[C@H](Cc1ccc(Cl)cc1)C(=O)N1CCC(Cn2cncn2)(C2CCCCC2)CC1`: on Melanocortin receptor 4 [1], the IC50 is 18 nM.

For `O=C(C[C@@H]1CCCN1)N[C@H](Cc1ccc(Cl)cc1)C(=O)N1CCC(Cn2cncn2)(C2CCCCC2)CC1`, the IC50 at Melanocortin receptor 4 [1] is 22 nM.

As to `O=C(CCNC(=O)[C@@H]1CCCNC1)N[C@H](Cc1ccc(Cl)cc1)C(=O)N1CCC(Cn2cncn2)(C2CCCCC2)CC1`, on Melanocortin receptor 4 [1], the IC50 amounted to 25 nM.

As to `O=C(CCN1CCCCC1)NCCC(=O)N[C@H](Cc1ccc(Cl)cc1)C(=O)N1CCC(Cn2cncn2)(C2CCCCC2)CC1`, the IC50 at Melanocortin receptor 4 [1] turned out to be 12 nM.

Take `O=C(N[C@H](Cc1ccc(Cl)cc1)C(=O)N1CCC(Cn2cncn2)(C2CCCCC2)CC1)C1CNC1`: the IC50 on Melanocortin receptor 4 [1] came to 16 nM.

Take `NCCC(=O)N[C@H](Cc1ccc(Cl)cc1)C(=O)N1CCC(Cn2cncn2)(C2CCCCC2)CC1`: the concentration for a half-maximal effect (EC50) at Melanocortin receptor 4 [2] is 170 nM. This molecule also registered a Max stimulation in assay [3] of 92%. The IC50 on Melanocortin receptor 4 [1] stood at 16 nM.

The molecule `O=C(N[C@H](Cc1ccc(Cl)cc1)C(=O)N1CCC(Cn2cncn2)(C2CCCCC2)CC1)[C@H]1CCCNC1` returned an IC50 at Melanocortin receptor 4 [1] of 9 nM.

For the molecule `CNCCC(=O)N[C@H](Cc1ccc(Cl)cc1)C(=O)N1CCC(Cn2cncn2)(C2CCCCC2)CC1`, the EC50 on Melanocortin receptor 4 [2] was 70 nM. The molecule also came in with a Max stimulation in assay [3] of 98%. This molecule also returned an IC50 at Melanocortin receptor 4 [1] of 10 nM.

Molecule `O=C(CCN(Cc1ccccc1)Cc1ccccc1)N[C@H](Cc1ccc(Cl)cc1)C(=O)N1CCC(Cn2cncn2)(C2CCCCC2)CC1` had an IC50 on Melanocortin receptor 4 [1] of 110 nM.

For `O=C(CCNC(=O)[C@H]1CCCNC1)N[C@H](Cc1ccc(Cl)cc1)C(=O)N1CCC(Cn2cncn2)(C2CCCCC2)CC1`, on Melanocortin receptor 4 [1], the IC50 amounted to 22 nM.

`O=C(CCNC(=O)C(F)(F)F)N[C@H](Cc1ccc(Cl)cc1)C(=O)N1CCC(Cn2cncn2)(C2CCCCC2)CC1` displayed an IC50 on Melanocortin receptor 4 [1] of 180 nM.

`O=C(N[C@H](Cc1ccc(Cl)cc1)C(=O)N1CCC(Cn2cncn2)(C2CCCCC2)CC1)[C@@H]1CCCNC1` showed a concentration for half-maximal inhibition (IC50) at Melanocortin receptor 4 [1] of 12 nM.

Turning to `CC(C)(CN)C(=O)N[C@H](Cc1ccc(Cl)cc1)C(=O)N1CCC(Cn2cncn2)(C2CCCCC2)CC1`, on Melanocortin receptor 4 [1], the half-maximal inhibitory concentration (IC50) came out at 30 nM.

At Melanocortin receptor 4 [1], `O=C(CCNC(=O)c1ccccc1)N[C@H](Cc1ccc(Cl)cc1)C(=O)N1CCC(Cn2cncn2)(C2CCCCC2)CC1` came in with an IC50 of 90 nM.

`CN(C)CCC(=O)N[C@H](Cc1ccc(Cl)cc1)C(=O)N1CCC(Cn2cncn2)(C2CCCCC2)CC1` gave an EC50 at Melanocortin receptor 4 [2] of 40 nM. This molecule gave a Max stimulation in assay [3] of 98%. The IC50 at Melanocortin receptor 4 [1] came out at 10 nM.

Consider `COCC(=O)NCCC(=O)N[C@H](Cc1ccc(Cl)cc1)C(=O)N1CCC(Cn2cncn2)(C2CCCCC2)CC1`, for which the IC50 on Melanocortin receptor 4 [1] was 21 nM.

On to `O=C(N[C@H](Cc1ccc(Cl)cc1)C(=O)N1CCC(Cn2cncn2)(C2CCCCC2)CC1)[C@H]1Cc2ccccc2CN1`, for which the Max stimulation in assay [3] came to 99%.

As for `O=C(CCNCc1ccccc1)N[C@H](Cc1ccc(Cl)cc1)C(=O)N1CCC(Cn2cncn2)(C2CCCCC2)CC1`, the IC50 at Melanocortin receptor 4 [1] amounted to 14 nM.

The molecule `CN(C)CCC(=O)NCCC(=O)N[C@H](Cc1ccc(Cl)cc1)C(=O)N1CCC(Cn2cncn2)(C2CCCCC2)CC1` yielded an IC50 at Melanocortin receptor 4 [1] of 11 nM.
